Laboratory results as given in ChEMBL document CHEMBL1140799, “Novel heterocycle-substituted pyrimidines as inhibitors of NF-kappaB transcription regulation related to TNF-alpha cytokine release” (Bioorg Med Chem Lett, 2008).
Activity calls are given as the source filed them. The rule behind the calls is not given here.

Legend:
[1] = target: Glycogen synthase kinase-3 beta (Homo sapiens, UniProt P49841); test: Inhibition of GSK3-beta
[2] = (§1) Inhibition of NF-kappaB-mediated transcriptional activation in human A549 cells; format: cell-based
Jurkat = test: (§2) Inhibition of AP1-mediated transcriptional activation in human Jurkat cells; format: cell-based
Mus musculus [3] = test: Inhibition of LPS-induced TNFalpha release in BALB/c mouse at 50 mg/kg; format: functional
How it was run: (§3)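 Oral dosing of BALB/c mice 30 min before LPS challenge (0.1 mg/kg ip). Serum TNF-α determined 90 min after LPS. BIRB796 (p38 MAP kinase inhibitor) served as reference compound.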

[4] = as §2; format: cell-based
A549 = test: as §1; format: cell-based
THP-1 = test: Inhibition of LPS-induced TNFalpha production in human THP1 cells; format: functional, cell-based
How it was run: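 THP-1 monocytes seeded at 1 × 10⁶ cells/mL in 1% FCS medium and left overnight. Compound pretreatment for 1 h, then LPS stimulation for 24 h. TNF-α in supernatants measured by sandwich ELISA. IC50 is the mean of n = 3 repeat experiments, SD given.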

Mus musculus [5] = test: Inhibition of LPS-induced TNFalpha release in BALB/c mouse at 300 mg/kg relative to […]; format: functional; how it was run: as §3

IC50 [1] [nM]	IC50 [2] [nM]	IC50 [4] [nM]	Activity [1]	Compound	Activity (Jurkat)	other results
140	7800	–	–	COCCn1cc(-c2ccnc(Nc3cccc(OC)c3)n2)c2ccccc21	inactive	–
60	1700	700	–	C1=CC2C(c3ccnc(Nc4ccccc4)n3)=C(c3ccccc3)NN2C=C1 (configuration not stated)	–	–
30	1900	1600	–	COc1cccc(Nc2nccc(C3=C(c4ccccc4)NN4C=CC=CC34)n2)c1 (configuration not stated)	–	–
10600	4300	4900	–	Cc1ccc(Cl)cc1Nc1nccc(C2=CNN3C=CC=CC23)n1 (configuration not stated)	–	–
100	1000	1800	–	COc1cccc(Nc2nccc(C3=CNN4C=CC=CC34)n2)c1 (configuration not stated)	–	–
2200	1400	–	–	COCCn1cc(-c2ccnc(Nc3cccc(OC)c3)n2)c2cccnc21	inactive	IC50 (THP-1): 990 nM; inhibition in vivo at 300 mg/kg (Mus musculus [5]): 89%
150	600	900	–	C1=CC2C(c3ccnc(Nc4ccccc4)n3)=CNN2C=C1 (configuration not stated)	–	IC50 (THP-1): 140 nM

Further lines, the compound ahead of its results:

Compound	IC50 [1] [nM]	IC50 [2] [nM]	IC50 [4] [nM]	Activity [1]	Activity (Jurkat)	other results
Cc1ccc(-n2nc(C(C)(C)C)cc2NC(=O)Nc2ccc(OCCN3CCOCC3)c3ccccc23)cc1 [DORAMAPIMOD]	–	–	–	–	–	inhibition in vivo at 50 mg/kg (Mus musculus [3]): 93%
O=C(Nc1n[nH]c2nc(N3CCNCC3)c(F)cc12)C1CC1	–	–	–	inactive	inactive	Activity (A549): inactive
O=C(Nc1n[nH]c2nc(N3CCN(C(=O)c4ccc(F)cc4F)CC3)c(F)cc12)C1CC1	–	19300	–	inactive	inactive	–
COc1ccccc1C(=O)N1CCN(c2nc3[nH]nc(NC(=O)C4CC4)c3cc2F)CC1	–	13100	–	inactive	inactive	–
COc1ccccc1N1CCN(c2nc3[nH]nc(NC(=O)C4CC4)c3cc2F)CC1	–	10900	–	inactive	inactive	Activity (THP-1): inactive
COCCn1cc(-c2ccnc(Nc3ccccc3)n2)c2cccnc21	1050	5600	11400	–	–	–
O=C(Nc1n[nH]c2nc(N3CCN(S(=O)(=O)c4ccccc4C(F)(F)F)CC3)c(F)cc12)C1CC1	–	9400	–	inactive	inactive	–
COCCn1cc(-c2ccnc(Nc3ccccc3)n2)c2ccccc21	320	10400	–	–	inactive	–
